Test results taken from ChEMBL document CHEMBL4017507 (J Med Chem, 2017).

Legend:
Human betaherpesvirus 5 [1] = assay: Antiviral activity against human cytomegalovirus AD-169 infected in human HEL cells assessed as inhibition of virus-induced cytopathic effect; format: functional, cell-based; details: Human betaherpesvirus 5, AD-169, HEL
In short: (§1)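 Confluent HEL fibroblast monolayers were inoculated in 96-well plates with 100 CCID50 of virus in the presence of serially varied compound concentrations. Cytopathicity was scored once untreated infected controls reached full CPE.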

[2] = test system: Human immunodeficiency virus 1; assay: Antiviral activity against HIV1 X4LAI.04 infected in human MT4 cells assessed as decrease in viral replication by p24gag-based luminex assay; format: functional, cell-based; details: Human immunodeficiency virus 1, X4LAI.04, MT4
In short: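 10^6 MT-4 cells were infected with HIV-1 X4LAI.04 (7 ng p24) for 2 h at 37 °C, then washed with PBS and resuspended. Compounds were added and cultures were kept 3 days at 37 °C. Supernatant p24 was measured by bead-based Luminex. Inhibition was calculated as (1 − p24 treated/p24 untreated) × 100, and EC50 was derived from it.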

MT4 = assay: Cytotoxicity against human MT4 cells assessed as reduction in cell viability by cell counting method; format: cell-based
In short: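 MT-4 cultures, untreated or treated, were assessed with an automated cell counter using propidium iodide staining to enumerate total and dead cells.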

CCRF-CEM = assay: Cytostatic activity human CEM cells assessed as reduction in cell viability after 72 hrs by cell counting method; format: cell-based; details: ccrf-cem, 72 h
In short: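 (5–7.5) × 10^? CEM cells per well were grown with compound for 72 h at 37 °C under humidified CO2. Cells were counted in a Coulter counter.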

Human alphaherpesvirus 1 [3] = assay: Antiviral activity against Herpes simplex virus 1 KOS infected in human HEL cells assessed as inhibition of virus-induced cytopathic effect; format: functional, cell-based; details: Human alphaherpesvirus 1, KOS; in short: as §1
Human alphaherpesvirus 2 = assay: Antiviral activity against Herpes simplex virus 2 G infected in human HEL cells assessed as inhibition of virus-induced cytopathic effect; format: functional, cell-based; details: Human alphaherpesvirus 2, strain G; in short: as §1
Human alphaherpesvirus 1 [4] = assay: Antiviral activity against ACV-resistant thymidine kinase deficient Herpes simplex virus 1 KOS infected in human HEL cells assessed as inhibition of virus-induced cytopathic effect; format: functional, cell-based; details: Human alphaherpesvirus 1, KOS; in short: as §1
[5] = Cytotoxicity against human HEL cells assessed as alteration to cell morphology by microscopic analysis; format: cell-based
In short: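 Minimal cytotoxic concentration is the compound concentration giving a microscopically visible alteration of HEL cell morphology, scored in the antiviral assay cultures.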

Human betaherpesvirus 5 [6] = assay: Antiviral activity against human cytomegalovirus Davis infected in human HEL cells assessed as inhibition of virus-induced cytopathic effect; format: functional, cell-based; details: Human betaherpesvirus 5, Davis; in short: as §1
Human alphaherpesvirus 3 [7] = assay: Antiviral activity against Varicella-Zoster virus OKA infected in human HEL cells assessed as inhibition of virus-induced cytopathic effect; format: functional, cell-based; details: Human alphaherpesvirus 3, strain Oka vaccine
In short: (§2)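 Confluent HEL fibroblast cultures were inoculated with 20 PFU of VZV in the presence of varying compound concentrations. Plaque formation was recorded once untreated infected controls reached completion.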

Human alphaherpesvirus 3 [8] = assay: Antiviral activity against thymidine kinase deficient Varicella-Zoster virus 07-1 infected in human HEL cells assessed as inhibition of virus-induced cytopathic effect; format: functional, cell-based; details: Human alphaherpesvirus 3, 07-1, HEL; in short: as §2
HEL = assay: Cytotoxicity against human HEL cells assessed as cell growth inhibition by cell counting method; format: cell-based
[9] = Drug metabolism assessed as carboxypeptidase Y (unknown origin)-mediated metabolite 79 formation measured after 14 hrs by [31P]-NMR spectroscopic analysis; format: ADME; details: human
[10] = Drug metabolism assessed as carboxypeptidase Y (unknown origin)-mediated metabolite 81 peak measured after 14 hrs by [31P]-NMR spectroscopic analysis; format: ADME; details: human
[11] = Drug metabolism assessed as carboxypeptidase Y (unknown origin)-mediated metabolite 81 formation measured after 2 hrs by [31P]-NMR spectroscopic analysis; format: ADME; details: human
[12] = Drug metabolism assessed as carboxypeptidase Y (unknown origin)-mediated metabolite 79 formation measured after 2 hrs by [31P]-NMR spectroscopic analysis; format: ADME; details: human
[13] = test system: Human immunodeficiency virus 1; assay: Antiviral activity against HIV1 X4LAI.04 infected in human tonsillar tissues assessed as inhibition of virus-induced cytopathic effect by p24gag-based luminex assay; format: functional; details: Human immunodeficiency virus 1, X4LAI.04
In short: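 Tonsillectomy tissue blocks of 2–3 mm³ were cultured on collagen sponge gels at the air–liquid interface, 27 blocks per donor per condition. Blocks were pretreated with compound overnight, infected with HIV-1 X4LAI.04 and cultured 12 days, with drug replenished at each medium change every 3 days. Medium p24 was measured by Luminex. Inhibition was calculated against untreated tissue, and EC50 was derived from it.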

[14] = Prodrug activation assessed as carboxypeptidase Y (unknown origin)-mediated 2-{5-[2-(2-Amino-6-chloro-purin-9-yl)-ethyl]-2-oxo-2lambda(5)-[1,3,2]dioxaphosphinan-2-ylamino}-propionic acid anion peak formation measured with in 1 hr by [31P]-NMR spectroscopic analysis; details: human
[15] = Prodrug activation assessed as carboxypeptidase Y (unknown origin)-mediated 2-((4-(2-amino-6-chloro-9H-purin-9-yl)-2-(hydroxymethyl)butoxy)oxidophosphorylamino)propanoate peak formation measured after […] by [31P]-NMR spectroscopic analysis; details: human
[16] = Prodrug activation assessed as carboxypeptidase Y (unknown origin)-mediated 2-((4-(2-amino-6-chloro-9H-purin-9-yl)-2-(hydroxymethyl)butoxy)oxidophosphorylamino)propanoate formation measured after 8 hrs by [31P]-NMR spectroscopic analysis; details: human
[17] = Prodrug activation assessed as carboxypeptidase Y (unknown origin)-mediated 2-((4-(2-amino-6-chloro-9H-purin-9-yl)-2-(hydroxymethyl)butoxy)oxidophosphorylamino)propanoate formation by mass spectroscopic analysis; details: human
[18] = Drug metabolism assessed as carboxypeptidase Y (unknown origin)-mediated metabolite 81 peak measured after 15 mins by [31P]-NMR spectroscopic analysis; format: ADME; details: human
[19] = Drug metabolism assessed as carboxypeptidase Y (unknown origin)-mediated metabolite 79 formation measured after 15 mins by [31P]-NMR spectroscopic analysis; format: ADME; details: human
[20] = Drug metabolism assessed as carboxypeptidase Y (unknown origin)-mediated metabolite 81 peak formation measured with in 30 mins by [31P]-NMR spectroscopic analysis; format: ADME; details: human, 0.5 h

SMILES: CCCOC(=O)[C@H](C)NP(=O)(OCC(CCn1cnc2c(OC)nc(N)nc21)COP(=O)(N[C@@H](C)C(=O)OCCC)Oc1cccc2ccccc12)Oc1cccc2ccccc12 (stereo partly drawn)
- EC50 (Human betaherpesvirus 5 [1]): 32 µM
- EC50 [2]: 9.7 µM
- IC50 (MT4): 20 µM
- CC50 (CCRF-CEM): 6.8 µM
- EC50 (Human alphaherpesvirus 1 [3]): > 100 µM
- EC50 (Human alphaherpesvirus 2): > 100 µM
- EC50 (Human alphaherpesvirus 1 [4]): > 100 µM
- MCC [5]: 50 to 100 µM
- EC50 (Human betaherpesvirus 5 [6]): 40 µM
- EC50 (Human alphaherpesvirus 3 [7]): 6.1 µM
- EC50 (Human alphaherpesvirus 3 [8]): 8.1 µM
- CC50 (HEL): 4.9 µM
- Drug metabolism [9]: Metabolite_Detected
- Drug metabolism [10]: Metabolite_Detected

SMILES: CCCOC(=O)[C@H](C)NP(=O)(OCC(CO)CCn1cnc2c(OC)nc(N)nc21)Oc1cccc2ccccc12 (stereo partly drawn)
- EC50 (Human betaherpesvirus 5 [1]): 32 µM
- EC50 [2]: 11 µM
- IC50 (MT4): 13 µM
- CC50 (CCRF-CEM): 17 µM
- EC50 (Human alphaherpesvirus 1 [3]): 14 µM
- EC50 (Human alphaherpesvirus 2): 15 µM
- EC50 (Human alphaherpesvirus 1 [4]): ≥ 20 µM
- MCC [5]: 50 to 100 µM
- EC50 (Human betaherpesvirus 5 [6]): 50 µM
- EC50 (Human alphaherpesvirus 3 [7]): 3.7 µM
- EC50 (Human alphaherpesvirus 3 [8]): 9.1 µM
- CC50 (HEL): 14.4 µM
- Drug metabolism [11]: Metabolite_Detected
- Drug metabolism [12]: Metabolite_Detected

SMILES: C[C@H](NP1(=O)OCC(OCn2cnc3c(Cl)nc(N)nc32)CO1)C(=O)OCc1ccccc1 (stereo partly drawn)
- EC50 [2]: 85 µM
- IC50 (MT4): 150 µM
- CC50 (CCRF-CEM): 165 µM
- EC50 [13]: 9 µM
- EC50 (Human alphaherpesvirus 1 [3]): > 100 µM
- EC50 (Human alphaherpesvirus 2): > 100 µM
- EC50 (Human alphaherpesvirus 1 [4]): > 100 µM
- MCC [5]: > 100 µM
- Drug metabolism [14]: Metabolite_Detected
- Drug metabolism [15]: Metabolite_Detected
- Drug metabolism [16]: Metabolite_Detected
- Drug metabolism [17]: Metabolite_Detected

SMILES: C[C@H](NP(=O)(OCC(CO)CCn1cnc2c(=O)[nH]c(N)nc21)Oc1cccc2ccccc12)C(=O)OCc1ccccc1 (stereo partly drawn)
- EC50 (Human betaherpesvirus 5 [1]): > 50 µM
- EC50 [2]: 21 µM
- IC50 (MT4): 100 µM
- CC50 (CCRF-CEM): 138 µM
- EC50 (Human alphaherpesvirus 1 [3]): 73 µM
- EC50 (Human alphaherpesvirus 2): 79 µM
- EC50 (Human alphaherpesvirus 1 [4]): > 100 µM
- MCC [5]: 50 to 100 µM
- EC50 (Human betaherpesvirus 5 [6]): > 50 µM
- EC50 (Human alphaherpesvirus 3 [7]): 9.3 µM
- EC50 (Human alphaherpesvirus 3 [8]): > 50 µM
- CC50 (HEL): > 100 µM
- Drug metabolism [18]: Metabolite_Detected
- Drug metabolism [19]: Metabolite_Detected

SMILES: C[C@H](NP(=O)(OCC(CO)CCn1cnc2c(Cl)nc(N)nc21)Oc1ccccc1)C(=O)OCc1ccccc1 (mixture of isomers)
- EC50 (Human betaherpesvirus 5 [1]): > 100 µM
- EC50 [2]: 1 µM
- IC50 (MT4): 20 µM
- CC50 (CCRF-CEM): 33 µM
- EC50 [13]: 4 µM
- EC50 (Human alphaherpesvirus 1 [3]): > 100 µM
- EC50 (Human alphaherpesvirus 2): > 100 µM
- EC50 (Human alphaherpesvirus 1 [4]): > 100 µM
- MCC [5]: > 100 µM
- EC50 (Human betaherpesvirus 5 [6]): > 100 µM
- EC50 (Human alphaherpesvirus 3 [7]): 37.3 µM
- EC50 (Human alphaherpesvirus 3 [8]): 42.9 µM
- CC50 (HEL): 39 µM
- Drug metabolism [20]: Metabolite_Detected
